In the library only some 2.6% were active in any assay of this set; here they are far more common.
T cell modulator – modulators of CD8 T cell-vesicle binding, primary screen, mouse 2C CD8+ T cells, flow cytometry | 2C CD8+ T cell-vesicle binding; active compounds read low | response (vesicle binding), % at 7 µM | 330,000 tested, 0.068% active;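 active = response, share of CD8 T cells binding vesicles, and their 90th percentile fluorescence all below set limits, cut at about 80% in these data, passing the limit was not always enough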;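 note: values below 100% mean blocked vesicle binding to the CD8+ T cells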
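Benchmarks: naked versus QL9-loaded vesicles / Assay system: purified 2C TCR transgenic mouse naive CD8+ T cells / Technique: high-throughput flow cytometry with anti-B7-1 and anti-CD8 staining / Timing: Cell–vesicle co-incubation 1.5 h at 37 °C, staining 20 min on ice / Read-out: percent CD8+ FL2 mean versus row control / Probe or stimulus: QL9-loaded Drosophila micro-vesicles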
Exocytosis inh – LAMP-1 surface exposure blockers, TALL-104 cells – cell-based, flow cytometry, MLPCN library, primary screen. TALL-104 LAMP-1 surface exposure; cells stimulated with thapsigargin and PMA. inhibition, % at 10 µM. 360,000 tested, 0.66% active;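 active = inhibition above about 55%, limit read from the data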
EP2 modulator – EP2 receptor modulators, cAMP readout, primary screen, cell-based, HTRF cAMP, PGE2 stimulation; Prostaglandin E2 receptor EP2 subtype (Homo sapiens), P43116; EP2-expressing cells, cAMP HTRF FRET, PGE2 co-stimulation; induction, % at 25 µM; 260,000 tested, 0.83% active;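 active = compounds whose cAMP rise, as percent of the full-agonist control response, exceeds 60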;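 note: rat C6 glioma line stably carrying human EP2 under a CMV promoter; the protocol text gives 20 µM as final concentration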
Target sequence (P43116 whole entry, looked up): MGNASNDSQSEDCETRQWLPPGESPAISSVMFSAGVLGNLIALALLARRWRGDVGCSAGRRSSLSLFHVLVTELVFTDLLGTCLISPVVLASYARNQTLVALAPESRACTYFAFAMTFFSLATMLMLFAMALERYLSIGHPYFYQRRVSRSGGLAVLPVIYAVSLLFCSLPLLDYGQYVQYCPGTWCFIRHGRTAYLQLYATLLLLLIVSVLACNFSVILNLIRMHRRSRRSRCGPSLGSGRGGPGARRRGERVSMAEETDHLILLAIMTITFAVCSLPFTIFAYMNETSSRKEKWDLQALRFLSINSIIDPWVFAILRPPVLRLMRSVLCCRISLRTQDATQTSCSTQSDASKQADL
MC4R ag barr – MC4R agonists recruiting beta-arrestin, primary screen, cell-based, luminescence, agonist arm of biased-ligand search; 360,000 tested, 0.98% active; Melanocortin receptor 4 (Homo sapiens), P32245; U2OS MC4R beta-arrestin complementation; percent of melanotan II response, DMSO zero; activation, % at 8.9 µM; AID 540308, 2011;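 active = activation above a per-plate cutoff, the mean activation of sample wells on that plate plus 3 SD, cut at about 8% in these data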
Target sequence (P32245 whole entry, looked up): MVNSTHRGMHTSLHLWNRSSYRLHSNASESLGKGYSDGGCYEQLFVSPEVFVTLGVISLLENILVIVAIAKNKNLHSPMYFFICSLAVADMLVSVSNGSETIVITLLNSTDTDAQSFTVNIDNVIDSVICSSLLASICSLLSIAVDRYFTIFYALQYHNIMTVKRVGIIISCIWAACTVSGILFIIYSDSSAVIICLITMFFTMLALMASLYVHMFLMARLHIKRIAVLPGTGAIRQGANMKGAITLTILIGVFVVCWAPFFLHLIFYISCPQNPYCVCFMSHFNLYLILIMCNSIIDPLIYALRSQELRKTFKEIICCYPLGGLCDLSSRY
MC4R antagonist – MC4R antagonists of cAMP signaling, primary screen, cell-based, TR-FRET, antagonist arm of biased-ligand search; Melanocortin receptor 4 (Homo sapiens), P32245; MC4R-expressing cells, MTII-stimulated cAMP, LANCE TR-FRET; inhibition, % at 6.5 µM; 360,000 tested, 0.48% active;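 active = inhibition above its plate's cutoff, the mean of tested wells on that plate plus 3 SD, cut at about 29% in these data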
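Material – human MC4R-expressing U2OS cells · Repeats – no replicates · Detection – TR-FRET with Eu-cAMP and labeled anti-cAMP, 671 nm · Times – compound 30 min, challenge 1 h, detection 1 h · Compound – single nominal compound dose of 6.5 µM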
PGE2 EP2 inh – human EP2 receptor antagonists, primary screen, TR-FRET cAMP, C6 glioma cells. C6 glioma cells expressing human EP2; cells stimulated with saturating PGE2. inhibition, % at 25 µM. 260,000 tested, 0.52% active. AID 1422, 2008;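 active = percent inhibition above 40 after rounding to a whole number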;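 note: rat C6 glioma host cells with rolipram phosphodiesterase inhibitor present; the protocol text gives 20 µM as final concentration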
Granule exo CP1 – inhibitors of lytic granule exocytosis, confirmation, TALL-104 cells, flow cytometry, Cherry Pick01; LAMP-1 externalization; stimulated with PMA plus thapsigargin; 1,500 tested, 11% active; inhibition, % at 10 µM; shares compounds with Exocytosis inh; in the data active = inhibition above about 60%
Large screens that a line does not name were inactive (follow-up assays come after a bar, where shown); ! = a repeat was not active.

CCCN1CCC(NCc2cn(C)nc2-c2ccc(Oc3ccccc3)cc2)CC1	Exocytosis inh 77 | Granule exo CP1 inactive
O=C(Nc1ccc(N2CCOCC2)c(F)c1)c1ccncc1	none
CC(C)NC(=O)N(C)C[C@H]1Oc2ccc(NC(=O)C3CC3)cc2C(=O)N([C@H](C)CO)C[C@@H]1C	Exocytosis inh 78.9 (no result: EP2 modulator, PGE2 EP2 inh) | Granule exo CP1 inactive
CC1CCCN(C(=O)CCCC(=O)N2CCCC(C)C2)C1 (stereo not drawn)	none (no result: EP2 modulator, PGE2 EP2 inh)
CCN(CC)CCn1c(=N)n(CC(=O)c2ccc(Br)s2)c2ccccc21	Exocytosis inh 79 | Granule exo CP1 inactive
Cc1nnc(NC(=O)C2CCCN2C(=O)Nc2ccccc2)s1 (stereo not drawn)	none (no result: EP2 modulator, PGE2 EP2 inh)
COc1cc2c(cc1OC)CN(c1ccc([N+](=O)[O-])cc1C#N)CC2	Exocytosis inh 77 | Granule exo CP1 inactive
O=C1C=C(c2ccccc2)C(O)(c2ccccc2)C1 (stereo not drawn)	none
O=C1N=C(N2CCC(Cc3ccccc3)CC2)S/C1=C/c1cn[nH]c1-c1ccccc1	none
CC(C)C(=O)c1cc2c(cc1NC(=O)c1cccs1)OCCO2	Exocytosis inh 75, EP2 modulator 65 | Granule exo CP1 inactive
COc1ccc(CN2C(=O)CN(S(C)(=O)=O)CC2(C)C(=O)NC(C)C)cc1OC (stereo not drawn)	none (no result: T cell modulator, EP2 modulator, MC4R ag barr, MC4R antagonist, PGE2 EP2 inh)
Cc1ccc(S(=O)(=O)c2nc(-c3ccccc3)oc2SCC(=O)NCC2CCCO2)cc1 (stereo not drawn)	none (no result: EP2 modulator, PGE2 EP2 inh)
CC1CCC/C(=N\NC(=O)Nc2ccccc2)C1 (stereo not drawn)	none
COc1ccccc1N(C)S(=O)(=O)c1ccc(Cl)c(C(=O)OCc2c(C)noc2C)c1	Exocytosis inh 76 | Granule exo CP1 inactive
Cc1ccc(N(Cc2ccccc2)C(=O)c2ccc(F)cc2)cc1	none (no result: EP2 modulator, PGE2 EP2 inh)
CS(=O)(=O)N(CC(=O)N/N=C/c1ccc(OCC(=O)N2CCOCC2)cc1)c1ccccc1Cl	none
O=C(/C=C/Sc1ccc(C(F)(F)F)cn1)c1ccccc1	Exocytosis inh 64 | Granule exo CP1 inactive
Cc1ccc(-c2nnn(CCC(=O)NCc3cccs3)n2)cc1	none (no result: T cell modulator, Exocytosis inh, MC4R ag barr, MC4R antagonist)
Cc1ccc(NC(=O)CN(C)CC(=O)Nc2ccc(N3CCOCC3)cc2)cc1F	Exocytosis inh 98.6 | Granule exo CP1 inactive
CCN1CCN(Cc2ccc(NC(=O)c3ccc(C)c(NC(=O)C[C@@H]4NC(=O)[C@H](Cc5ccccc5)NC4=O)c3)cc2C(F)(F)F)CC1	Exocytosis inh 76! | Granule exo CP1 inactive
CCCn1c(N)cc(=O)n(C)c1=O	none
C=CCSc1nc2c(C(=O)OCC)nnn2c2ccccc12	Exocytosis inh 80.9 (no result: EP2 modulator, PGE2 EP2 inh) | Granule exo CP1 inactive
COc1ccc(N=Cc2nc(-c3ccccc3)oc2OC(C)=O)cc1	none
O=C(/C=C/c1cc2c(cc1Br)OCO2)NCc1ccc(F)cc1	none
Cc1ccccc1OCC(=O)N/N=C/c1cc2ccccc2nc1Cl	none
Cc1ccc(C)c(CN2CCC(CNC(=O)Nc3ccc(Cl)cc3)CC2)c1	Exocytosis inh 66 (no result: EP2 modulator, PGE2 EP2 inh) | Granule exo CP1 inactive
Cc1cccc(/C=C/c2nc3ccccc3c(=O)[nH]2)c1	none
Cc1nn(C)cc1CNC(=O)/C=C/c1cnn(C)c1	none
COc1cc2c(cc1OC)CN(c1ccc(F)cc1[N+](=O)[O-])CC2	none (no result: EP2 modulator, PGE2 EP2 inh)
C[C@@H]1CN([C@H](C)CO)S(=O)(=O)c2ccc(Br)cc2O[C@@H]1CN(C)Cc1ccc(-c2ccccc2)cc1	none (no result: T cell modulator, EP2 modulator, PGE2 EP2 inh)
CCC(C)(O)C(=O)N[C@H]1CCCN1C(=O)/C=C/c1ccccc1 (stereo partly drawn)	Exocytosis inh 59 (no result: EP2 modulator, PGE2 EP2 inh) | Granule exo CP1 inactive
c1ccc(CCNc2ccnc3cc4ccccc4cc23)cc1	Exocytosis inh 55.6, MC4R ag barr 16.9, PGE2 EP2 inh 57.5 (no result: T cell modulator) | Granule exo CP1 91.7
NS(=O)(=O)c1ccc(CCNC(=O)C(c2ccccc2)c2ccccc2)cc1	none (no result: EP2 modulator, PGE2 EP2 inh)
CC(=O)c1ccc(NC(=O)CN2C(=O)C(C)Oc3ccccc32)cc1 (stereo not drawn)	none (no result: T cell modulator, Exocytosis inh, MC4R ag barr, MC4R antagonist)
O=C(NC1CC2CCCC(C1)N2C(=O)Nc1ccccc1)C1CC1 (stereo not drawn)	none (no result: EP2 modulator, PGE2 EP2 inh)
COC(=O)Cc1c(CSc2ccccc2)oc2ccc(O)c(CN(C)C)c12	Exocytosis inh 58 (no result: EP2 modulator, PGE2 EP2 inh) | Granule exo CP1 inactive
O=C(Cc1cccc2ccccc12)N/N=C/c1ccncc1	none
CCCCc1ccc(NC(=O)CSc2nc(=O)n(CCN(CC)CC)c3c2CCC3)cc1	Exocytosis inh 84 (no result: EP2 modulator, PGE2 EP2 inh) | Granule exo CP1 inactive
CCC1(C)CC(CCNS(=O)(=O)c2ccc(C)cc2)(c2ccc(C)cc2)CCO1 (stereo not drawn)	Exocytosis inh 57 | Granule exo CP1 inactive
CCOC(=O)c1c(-c2ccccc2)csc1NC(=O)c1cccc(N2C(=O)CCC2=O)c1	Exocytosis inh 86 | Granule exo CP1 inactive
CCOC(=O)c1c(NC(=O)c2ccccc2N(C)S(=O)(=O)c2ccccc2)sc2c1CCCC2	none
Nc1c(C(=O)NCc2ccc(F)cc2)c2nc3ccccc3nc2n1CCCN1CCOCC1	Exocytosis inh 62 | Granule exo CP1 90
Cc1ccc(N(C)S(=O)(=O)c2cc(-c3cnc(C4CC4)o3)ccc2C)cc1	Exocytosis inh 97 (no result: EP2 modulator, PGE2 EP2 inh) | Granule exo CP1 inactive
COc1cc2c(cc1NC(=O)CSc1nnc(COc3ccc(Cl)cc3)n1C)oc1ccccc12	Exocytosis inh 60 | Granule exo CP1 inactive
O=C(Nc1ccccc1)Nc1ccc2ccccc2c1	none
COc1ccc(CCNC(=O)C23CN(Cc4ccccc4)CC2C(c2ccc([N+](=O)[O-])cc2)=NO3)cc1 (stereo not drawn)	Exocytosis inh 60.4 | Granule exo CP1 inactive
CC(C)(C)NC(=O)CN1C(=O)NC(c2ccccc2)(c2ccccc2)C1=O	Exocytosis inh 84.7 (no result: EP2 modulator, PGE2 EP2 inh) | Granule exo CP1 inactive
Cc1cccn2c(=O)c3cc(C(=O)NC4CCCCC4)c(=N)n(Cc4ccc(F)cc4)c3nc12	Exocytosis inh 70 (no result: EP2 modulator, PGE2 EP2 inh) | Granule exo CP1 inactive
CC1(C)Cc2c(cnn2-c2ccccc2)C(NC(=O)C2(C(N)=O)CC2)C1 (stereo not drawn)	none (no result: EP2 modulator, PGE2 EP2 inh)
